The nature of data set [1]: Inhibition of AcPHF6 peptide aggregation in pH 7.4 phosphate buffer at 20 uM by CD Spectroscopy.
Data set [2] in a line: Inhibition of AcPHF6 peptide aggregation in pH 7.4 phosphate buffer at 10 uM by atomic force microscopy. The procedure, abridged: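 AcPHF6 500 µM in water diluted to 50 µM in 50 mM phosphate pH 7.4, ±10 µM compound, no ThT. Incubated 80 min at 25 °C with 10 s shaking at 400 rpm each minute. Ultrafiltered (30 kDa cut-off), buffer exchanged to water, and the retained high-MW fraction adsorbed on mica. Imaged by PeakForce tapping-mode AFM.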

Data set [3] has as its target T1, Glycogen synthase kinase-3 beta (Homo sapiens, UniProt P49841). As to the kind of experiment: Inhibition of GSK3beta (unknown origin) at 10 uM using GS-2 peptide substrate incubated for 30 mins by kinase-Glo luminescent assay. The procedure, abridged: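 Human recombinant GSK-3β, 20 ng, in 50 mM HEPES pH 7.5 with 1 mM EDTA, 1 mM EGTA and Mg acetate. Substrate prephosphorylated GS-2 peptide 25 µM with 1 µM ATP; DMSO ≤1%. Incubated 30 min at 30 °C, then Kinase-Glo luminescence read after 10 min. Activity scaled between no-inhibitor and full-inhibition reference controls.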
Target sequence in this assay (P49841 whole entry, looked up): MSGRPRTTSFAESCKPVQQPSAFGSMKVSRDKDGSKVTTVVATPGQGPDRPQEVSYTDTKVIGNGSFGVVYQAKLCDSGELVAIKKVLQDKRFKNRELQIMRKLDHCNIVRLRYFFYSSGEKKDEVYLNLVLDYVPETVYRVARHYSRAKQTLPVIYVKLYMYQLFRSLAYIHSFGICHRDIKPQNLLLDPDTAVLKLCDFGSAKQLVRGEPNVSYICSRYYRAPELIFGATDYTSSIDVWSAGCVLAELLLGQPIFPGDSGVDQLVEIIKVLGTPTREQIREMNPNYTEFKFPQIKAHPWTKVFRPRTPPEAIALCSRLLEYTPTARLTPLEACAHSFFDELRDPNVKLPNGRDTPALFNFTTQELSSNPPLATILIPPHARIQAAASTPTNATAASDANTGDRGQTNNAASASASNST

In data set [4] the target is Microtubule-associated protein tau (Homo sapiens) (UniProt P10636). Briefly: Inhibition of heparin-induced full-length 2N4R tau self aggregation (unknown origin) assessed as reduction in formed aggregates level at 10 uM by ThT fluorescence assay based RT-QuIC analysis. The procedure, abridged:
(§1)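 Full-length 2N4R tau 20 µM with heparin 0.02 mg/mL, 0.5 mM DTT and 10 µM ThT in PBS, ±10 µM compound; 1% DMSO control. Cycled 1 min shaking at 600 rpm and 1 min rest at 42 °C. ThT read every 2 min (ex 450, em 480 nm).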

The target in data set [5] is T1, Glycogen synthase kinase-3 beta. Briefly: Inhibition of GSK3beta (unknown origin) using GS-2 peptide substrate incubated for 30 mins by kinase-Glo luminescent assay. In short, it runs like this:
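Human recombinant GSK-3β, 20 ng, in 50 mM HEPES pH 7.5 with 1 mM EDTA, 1 mM EGTA and Mg acetate. Incubated 30 min at 30 °C, then Kinase-Glo luminescence read after 10 min. Activity scaled between no-inhibitor and full-inhibition reference controls.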
Target sequence in this assay (P49841 whole entry): as the sequence (P49841 whole entry, looked up) above

For data set [6] the target is unchanged. As to the kind of experiment: Reversible inhibition of GSK3beta (unknown origin) pre-incubated for 30 mins followed by 100 fold dilution into buffer containing ULight-GS (Ser641/pSer657) peptide substrate and cofactors by TR-FRET assay based jump-dilution assay.
Target sequence in this assay (P49841 whole entry, looked up): as above
Data set [7] shares this target. As to the kind of experiment: Inhibition of GSK3beta (unknown origin) at 10 uM. The procedure, abridged:
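Human recombinant GSK-3β (20 ng) with 25 µM GS-2 prephosphorylated peptide and 1 µM ATP in 50 mM HEPES pH 7.5, 1 mM EDTA, 1 mM EGTA, Mg acetate. DMSO at most 1%. 30 min at 30 °C; reaction stopped with Kinase-Glo, luminescence read after 10 min. Activity scaled between no inhibitor and full inhibition by a reference inhibitor.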
Target sequence in this assay (P49841 whole entry, looked up): as above

Data set [8] has the same target. As to the kind of experiment: Inhibition of okadaic acid-induced GSK-3beta-mediated tau hyperphosphorylation in human SH-SY5Y cells assessed as increase in cell viability pre-incubated for 1 hr before okadaic acid stimulation for 24 hrs by MTT assay. The data set is classed as cell-based. The procedure, abridged:
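SH-SY5Y cells grown in DMEM with 10% FBS, seeded at 60000 per well and used 48 h later. Compound given 1 h before 30nM okadaic acid, then 24 h incubation. Viability by MTT, 0.5mg/mL for at least 4 h, formazan dissolved in DMSO, absorbance at 595 nm. Expressed relative to control (=100); n=6 from three independent experiments.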
Target sequence in this assay (P49841 whole entry, looked up): as above

Data set [9] has the same target. Briefly: Inhibition of GSK3beta (unknown origin) pre-incubated for 30 mins followed by ULight-GS (Ser641/pSer657) peptide substrate addition and measured after 1 hr by TR-FRET assay.
Target sequence in this assay (P49841 whole entry): as the sequence (P49841 whole entry, looked up) above
The subject of data set [10] is Cerebellar granule neurone. As to the kind of experiment: Neurotoxicity in rat primary cerebellar granule neurons assessed as reduction in cell viability at 5 to 25 uM incubated for 24 hrs by MTT assay. The format is toxicity. In short, it runs like this:
(§2)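 Cerebellar granule neurons from 7-day-old rat pups, plated on poly-L-lysine at 3 × 10^5 cells/well in BME with FBS and 25 mM KCl. Cytosine arabinoside 10 µM added at 16 h. At 7 days in vitro, switched to serum-free BME with 25 mM KCl and treated 24 h at 0, 5, 25 or 50 µM. MTT 0.1 mg/mL for 20 min at 37 °C, A570. Mean ± SE of ≥3 experiments in triplicate, as % of control.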

Data set [11] has as its target T1, Glycogen synthase kinase-3 beta. Briefly: Competitive inhibition of GSK3beta (unknown origin) at 10 uM using fixed level of GS-2 peptide substrate and varying ATP levels incubated for 30 mins by kinase-Glo luminescent assay. In short, it runs like this:
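Human recombinant GSK-3β, 20 ng per reaction, in HEPES pH 7.5 buffer with EDTA, EGTA and Mg acetate. GS-2 prephosphorylated peptide held at 25 µM; ATP varied from 1 to 50 µM along with inhibitor level. 30 min at 30 °C, then Kinase-Glo luminescence read after 10 min. Lineweaver–Burk double-reciprocal analysis; means of two experiments, each run in triplicate.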
Target sequence in this assay (P49841 whole entry, looked up): as above

The nature of data set [12]: Hepatotoxicity in human HepG2 cells assessed as reduction in cell viability at 5 to 50 uM incubated for 24 hrs by MTT assay. The following applies: hepg2, 24 h. The data set is classed as toxicity, cell-based. The procedure, abridged: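 HepG2 cells grown in DMEM with 10% FBS at 37 °C, 5% CO2, seeded at 0.5 × 10^5 cells/well and left 24 h. Exposed in serum-free DMEM for 24 h (concentrations listed as 0, 10, 25, 50 µM; elsewhere 0, 5, 25, 50 µM). MTT 0.1 mg/mL for 10 min at 37 °C in the dark. Formazan dissolved in Tris/Triton X-100, A570. Mean ± SE of ≥3 experiments in triplicate; reported as % of control.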

Data set [13] has as its target Casein kinase I isoform delta (Homo sapiens) (UniProt P48730). As to the kind of experiment: Inhibition of human recombinant CK1delta at 10 uM incubated for 60 mins by Kinase-Glo assay. The procedure, abridged: (§3)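 Human recombinant CK1δ or CK1ε, 16 ng, in 50 mM HEPES pH 7.5 with 10 mM MgCl2, 1 mM EGTA and Brij-35. Substrate 0.1% casein with 4 µM ATP; compound diluted to 10 µM before addition, DMSO ≤1%. Incubated 60 min at 30 °C, then Kinase-Glo luminescence read. Inhibition relative to no-inhibitor activity; mean of two experiments.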

Data set [14] in a line: Permeability in pH 7.4 PBS incubated for 2.5 hrs by PAMPA-BBB assay. The format is ADME. The following applies: read-out: permeability. In short, it runs like this: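 PAMPA-BBB: donor filter coated with porcine brain lipid in dodecane (20 mg/mL). Compounds in PBS pH 7.4/EtOH 70:30, acceptor filled with the same. Sandwich incubated 2.5 h at 25 °C, then donor and acceptor concentrations measured by UV at 3–5 wavelengths, 3 wells, two runs. Ten reference drugs included for validation.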

The subject of data set [15] is Cerebellar granule neurone. As to the kind of experiment: Neurotoxicity in rat primary cerebellar granule neurons assessed as reduction in cell viability at 50 uM incubated for 24 hrs by MTT assay. The format is toxicity. In short, it runs like this: as §2
Data set [16] concerns the target Casein kinase I isoform epsilon (Homo sapiens) (UniProt P49674). Briefly: Inhibition of human recombinant CK1epsilon at 10 uM incubated for 60 mins by Kinase-Glo assay. The procedure, abridged: as §3
Data set [17] concerns the target Microtubule-associated protein tau (Homo sapiens) (UniProt P10636). As to the kind of experiment: Inhibition of heparin-induced full-length 2N4R tau self aggregation (unknown origin) assessed as induction of delay in aggregation at 10 uM by ThT fluorescence assay based RT-QuIC analysis. The procedure, abridged:
as §1

Data set [18] addresses CDC7/DBF4 (Cell division cycle 7-related protein kinase/Activator of S phase kinase) (Homo sapiens) (UniProt Q9UBU7+O00311). Briefly: Inhibition of CDC7/Dbf4 (unknown origin) at 10 uM incubated for 60 mins by Kinase-Glo assay. The format is protein-complex assay. The following applies: in the assay text read “ADP-Glo assay” for “Kinase-Glo assay”. The procedure, abridged:
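CDC7/DBF4 enzyme, 25 ng/well, with 10 µM ATP (final) and PDKtide substrate. Incubated 60 min at room temperature. ADP-Glo reagent added for 40 min, then detection reagent for 30 min, and luminescence read. Inhibition calculated relative to the no-inhibitor maximum.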

A short description of data set [19]: Inhibition of tau K18 fragment peptide aggregation assessed as induction of delay in […] self aggregation at 1 to 10 uM measured every 15 mins by ThT fluorescence assay based RT-QuIC analysis. In short, it runs like this: (§4)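 Tau K18 21 µM with heparin 0.015 mg/mL, 0.1 mM DTT and 10 µM ThT in PBS, with compound at 1, 5 or 10 µM or 1% DMSO; triplicate. Cycled 1 min shaking at 300 rpm and 14 min rest at 37 °C. ThT read every 15 min (ex 450, em 480 nm). Inhibition from mean plateau fluorescence.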

The nature of data set [20]: Inhibition of tau K18 fragment peptide aggregation assessed as reduction in […] self aggregation at 1 to 10 uM measured every 15 mins by ThT fluorescence assay based RT-QuIC analysis. In short, it runs like this:
as §4

Results on 1 compound are retold here after ChEMBL document CHEMBL4145680, “Tau-Centric Multitarget Approach for Alzheimer's Disease: Development of First-in-Class Dual Glycogen Synthase Kinase 3β and Tau-Aggregation Inhibitors” (J Med Chem, 2018).

Active and inactive are the calls of the source.

Chain of Microtubule-associated protein tau (Homo sapiens) (P10636 whole entry): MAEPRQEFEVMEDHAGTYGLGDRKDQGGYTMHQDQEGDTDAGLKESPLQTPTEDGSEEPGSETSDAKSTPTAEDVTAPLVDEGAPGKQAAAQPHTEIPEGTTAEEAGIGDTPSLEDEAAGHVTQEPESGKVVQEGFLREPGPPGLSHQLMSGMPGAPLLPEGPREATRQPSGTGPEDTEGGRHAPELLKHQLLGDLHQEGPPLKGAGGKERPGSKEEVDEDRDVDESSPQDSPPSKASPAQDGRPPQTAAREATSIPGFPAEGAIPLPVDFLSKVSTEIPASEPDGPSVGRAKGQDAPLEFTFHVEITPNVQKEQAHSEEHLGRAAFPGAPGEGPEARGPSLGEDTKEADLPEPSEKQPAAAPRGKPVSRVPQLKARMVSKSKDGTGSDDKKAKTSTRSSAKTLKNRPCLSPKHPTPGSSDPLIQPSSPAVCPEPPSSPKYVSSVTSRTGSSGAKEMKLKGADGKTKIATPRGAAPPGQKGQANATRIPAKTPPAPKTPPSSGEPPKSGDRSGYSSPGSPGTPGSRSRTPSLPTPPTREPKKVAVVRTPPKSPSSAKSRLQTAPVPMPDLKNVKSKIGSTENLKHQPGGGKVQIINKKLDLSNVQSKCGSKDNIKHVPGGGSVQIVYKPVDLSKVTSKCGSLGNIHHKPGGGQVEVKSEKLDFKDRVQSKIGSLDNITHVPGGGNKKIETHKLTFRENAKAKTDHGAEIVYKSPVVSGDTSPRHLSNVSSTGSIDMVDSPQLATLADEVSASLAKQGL
Chain of CDC7/DBF4 (Cell division cycle 7-related protein kinase/Activator of S phase kinase) (Homo sapiens) (O00311 whole entry, looked up): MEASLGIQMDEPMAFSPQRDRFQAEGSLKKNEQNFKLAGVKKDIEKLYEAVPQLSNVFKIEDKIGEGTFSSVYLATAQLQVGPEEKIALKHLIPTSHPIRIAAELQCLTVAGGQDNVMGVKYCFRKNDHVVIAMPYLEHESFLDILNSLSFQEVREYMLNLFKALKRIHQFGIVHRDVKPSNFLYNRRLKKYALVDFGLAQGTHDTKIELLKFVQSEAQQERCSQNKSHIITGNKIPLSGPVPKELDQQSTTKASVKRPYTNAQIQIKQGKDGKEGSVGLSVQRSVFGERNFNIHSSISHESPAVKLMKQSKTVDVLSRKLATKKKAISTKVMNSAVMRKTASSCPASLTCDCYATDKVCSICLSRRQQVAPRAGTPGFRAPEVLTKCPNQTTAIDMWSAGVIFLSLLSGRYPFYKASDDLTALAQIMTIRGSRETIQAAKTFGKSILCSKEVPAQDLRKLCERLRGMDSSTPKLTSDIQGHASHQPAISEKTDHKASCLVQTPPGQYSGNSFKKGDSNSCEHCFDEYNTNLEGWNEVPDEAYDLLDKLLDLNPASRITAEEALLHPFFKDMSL
Chain of CDC7/DBF4 (Cell division cycle 7-related protein kinase/Activator of S phase kinase) (Homo sapiens) (Q9UBU7 whole entry, looked up): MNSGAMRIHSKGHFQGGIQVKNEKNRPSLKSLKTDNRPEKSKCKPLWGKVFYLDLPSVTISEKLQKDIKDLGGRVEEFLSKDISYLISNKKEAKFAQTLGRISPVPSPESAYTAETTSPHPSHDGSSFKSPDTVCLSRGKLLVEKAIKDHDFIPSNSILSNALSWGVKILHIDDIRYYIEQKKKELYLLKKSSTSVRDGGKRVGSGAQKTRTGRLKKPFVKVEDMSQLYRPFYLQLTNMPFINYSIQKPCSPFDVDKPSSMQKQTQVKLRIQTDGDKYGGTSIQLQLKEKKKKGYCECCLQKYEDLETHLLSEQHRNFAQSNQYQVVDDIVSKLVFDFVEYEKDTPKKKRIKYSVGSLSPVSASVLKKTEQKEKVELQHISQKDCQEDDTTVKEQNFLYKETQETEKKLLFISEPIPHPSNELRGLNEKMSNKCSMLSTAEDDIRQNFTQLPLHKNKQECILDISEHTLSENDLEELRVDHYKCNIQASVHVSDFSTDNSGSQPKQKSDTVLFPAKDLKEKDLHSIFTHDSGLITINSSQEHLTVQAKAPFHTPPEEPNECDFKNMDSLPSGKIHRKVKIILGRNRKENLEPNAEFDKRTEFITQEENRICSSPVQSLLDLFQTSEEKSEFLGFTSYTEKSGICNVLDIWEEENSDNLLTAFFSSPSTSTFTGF
Chain of Casein kinase I isoform delta (Homo sapiens) (P48730 whole entry, looked up, canonical isoform): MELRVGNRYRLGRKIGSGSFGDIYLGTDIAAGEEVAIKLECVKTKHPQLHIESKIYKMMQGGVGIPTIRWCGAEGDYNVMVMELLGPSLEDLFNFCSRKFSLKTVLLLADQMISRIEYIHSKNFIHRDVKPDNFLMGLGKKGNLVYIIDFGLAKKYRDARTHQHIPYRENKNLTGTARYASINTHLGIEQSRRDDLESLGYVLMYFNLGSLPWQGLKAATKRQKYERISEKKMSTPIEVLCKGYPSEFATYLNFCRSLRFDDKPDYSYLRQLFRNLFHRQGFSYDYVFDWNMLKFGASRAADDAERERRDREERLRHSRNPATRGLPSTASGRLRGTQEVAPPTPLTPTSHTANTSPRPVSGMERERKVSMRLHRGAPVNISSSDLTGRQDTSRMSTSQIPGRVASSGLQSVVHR
Chain of Casein kinase I isoform epsilon (Homo sapiens) (P49674 whole entry, looked up, canonical isoform): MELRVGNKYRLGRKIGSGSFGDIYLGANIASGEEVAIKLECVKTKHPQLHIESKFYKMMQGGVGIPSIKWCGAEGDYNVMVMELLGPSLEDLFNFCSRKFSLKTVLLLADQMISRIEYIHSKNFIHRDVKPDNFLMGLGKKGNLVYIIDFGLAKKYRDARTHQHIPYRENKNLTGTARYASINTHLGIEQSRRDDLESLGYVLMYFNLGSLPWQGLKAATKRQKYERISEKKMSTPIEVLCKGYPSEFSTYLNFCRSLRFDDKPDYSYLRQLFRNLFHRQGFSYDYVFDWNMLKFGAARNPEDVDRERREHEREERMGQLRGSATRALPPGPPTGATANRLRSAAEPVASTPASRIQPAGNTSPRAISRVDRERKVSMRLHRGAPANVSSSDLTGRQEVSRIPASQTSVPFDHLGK

For the compound `COc1ccc2c(c1)c(/C=C1\SC(=O)NC1=O)cn2C`, the inhibition result in data set [1], in data set [2], in data set [6], in [8], in [11] and in data set [19] was “Active” each time. The inhibition in data set [3] is over 50%; in data set [4], 30%; in [7], 100%; in [20], 35%. Moreover, the values for the IC50 in data set [5] and in [9] were 0.89 µM and 5.5 µM, respectively. The Activity result in data set [10] is given as “Non-Toxic”; in data set [12], “Non-Toxic”; in data set [15] it was “Toxic”. The inhibition entry in [13], in data set [16], in data set [17] and in data set [18] was “inactive” each time. Further, the Papp at 2.5 h in data set [14] is over 3.07 ×10⁻⁶ cm/s.
